ChEMBL document CHEMBL3779860, “A Designed Tryptophan- and Lysine/Arginine-Rich Antimicrobial Peptide with Therapeutic Potential for Clinical Antibiotic-Resistant Candida albicans Vaginitis” (J Med Chem, 2016)
In brackets after ≈: the same amount, converted by molar mass. Activity calls are given as the source filed them. No cut-off for these calls is given here.

What was measured:
Bacillus subtilis = assay: Antimicrobial activity against Bacillus subtilis assessed as inhibition of […] growth after 16 hrs by broth dilution method; format: functional
Procedure, shortened: (§1)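 Broth dilution in LB broth; 100 µL of 2 × 10^5 CFU/mL bacterial suspension plus 10 µL sample (stock series in 0.9% NaCl) in 90 µL broth, 37°C for 16 h. Growth read as A600; MIC is the lowest concentration completely inhibiting growth. Mean of three independent experiments run in duplicate.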

Escherichia coli = assay: Antimicrobial activity against Escherichia coli ATCC 25922 assessed as inhibition of […] growth after 16 hrs by broth dilution method; format: functional; settings: ATCC 25922, 16 h; procedure, shortened: as §1
Staphylococcus aureus = assay: Antimicrobial activity against Staphylococcus aureus ATCC 2592 assessed as inhibition of […] growth after 16 hrs by broth dilution method; format: functional; settings: ATCC 2592, 16 h; procedure, shortened: as §1
[1] = Hemolytic activity in human RBC after 30 mins; format: ADME, cell-based, Erythrocyte; settings: for HC10: erythrocyte, 0.5 h; for HC50 at 0.5 h: red blood cells
Procedure, shortened: (§2)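 Serial dilutions were incubated with human erythrocytes for 30 min at 37°C. Supernatant absorbance was read at 540 nm after centrifugation. Hemolysis is expressed as % of the 1% Triton X-100 lysis value, pooled from three independent experiments. The highest concentration tested was 320 µg/mL.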

[2] = Induction of hemolysis in human RBC at 320 ug/mL after 30 mins; format: cell-based, Erythrocyte; settings: red blood cells, read-out: Activity; procedure, shortened: as §2
Candida albicans [3] = assay: Antimicrobial activity against Candida albicans ATCC 2002 assessed as inhibition of yeast growth after 16 hrs by broth dilution method; format: functional; settings: ATCC 2002, 16 h
Procedure, shortened: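 Broth microdilution in Sabouraud liquid medium. Samples are stocks in 0.9% NaCl, 10 µL added to 90 µL broth plus 100 µL of 2 × 10^5 CFU/mL yeast suspension. Incubated 16 h at 28°C, growth read by A600. MIC is the lowest concentration completely inhibiting growth; mean of three independent experiments.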

Candida albicans [4] = assay: Antimicrobial activity against antibiotic resistant Candida albicans clinical isolate 08030809 assessed as clone count at 10 mg/ml after 1 min by colony counting assay (reference value: 62 +/- 7 CFU); format: functional
Candida albicans [5] = assay: Antimicrobial activity against antibiotic resistant Candida albicans clinical isolate 08030809 assessed as clone count at 10 mg/ml after 10 mins by colony counting assay (reference value: 102 +/- 11 CFU); format: functional
Candida albicans [6] = assay: Antimicrobial activity against antibiotic resistant Candida albicans clinical isolate 08030809 in mouse vaginitis model assessed as colony count in lavage liquid of vagina at 10 mg/ml administered as intravaginal instillation measured on day 16; format: functional
Candida albicans [7] = assay: Antimicrobial activity against antibiotic resistant Candida albicans clinical isolate 08030809 assessed as clone count at 10 mg/ml after 6 hrs by colony counting assay (reference value: 14536 +/- 2467 CFU); format: functional
Mus musculus [8] = assay: Antiinflammatory activity in antibiotic resistant Candida albicans clinical isolate 08030809 induced mouse vaginitis model assessed as reduction in IL-10 secretion in vaginal tissue at 10 mg/ml administered as intravaginal instillation measured on day 10 by ELISA; format: functional, organism-based; settings: Vagina
Procedure, shortened: (§3)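 Same estradiol-primed mouse model, infected intravaginally with C. albicans 08030809 and treated by intravaginal instillation (20 µL/mouse). Vaginal canals excised on day 10 of treatment and homogenised in 0.9% NaCl. Supernatant taken after 2,000 g for 15 min. TNF-α, IL-6, IL-1β and IL-10 measured by ELISA. Mean ± SE of three independent experiments; unpaired t-test versus vehicle.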

Candida albicans [9] = assay: Antimicrobial activity against antibiotic resistant Candida albicans clinical isolate 08030809 in mouse vaginitis model assessed as decrease in colony count in lavage liquid of vagina at 10 mg/ml administered as intravaginal instillation measured on day 16; format: functional; settings: isolate 08030809, Vagina, topical, 384 h
Candida albicans [10] = assay: Antimicrobial activity against antibiotic resistant Candida albicans clinical isolate 08030809 assessed as clone count at 10 mg/ml after 1 hr by colony counting assay (reference value: 228 +/- 23 CFU); format: functional
Candida albicans [11] = assay: Effect on cell membrane integrity in antibiotic resistant Candida albicans clinical isolate 08030809 at 20 ug/ml measured every 2 mins upto 20 mins by SYTOX green nucleic acid staining-based fluorescence assay; format: functional, organism-based
Procedure, shortened: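 Exponential-phase C. albicans 08030809 was washed and resuspended at 10^6 CFU/mL in 10 mM PBS pH 7.4. Cells were loaded with 0.1 µM (final) SYTOX Green for 15 min at 37°C with shaking, then test samples were added. Fluorescence (ex 488/em 530 nm) was recorded every 2 min as RFU. Mean ± SE of five independent experiments.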

Candida albicans [12] = assay: Antimicrobial activity against antibiotic resistant Candida albicans clinical isolate 08030809 assessed as clone count at 10 mg/ml after 3 hrs by colony counting assay (reference value: 3687 +/- 543 CFU); format: functional
Candida albicans [13] = assay: Antimicrobial activity against antibiotic resistant Candida albicans clinical isolate 08030809 assessed as clone count at 10 mg/ml after 12 hrs by colony counting assay (reference value: 54153 +/- 8769 CFU); format: functional
Candida albicans [14] = assay: Antimicrobial activity against antibiotic resistant Candida albicans clinical isolate 08030809 assessed as clone count at 10 mg/ml after 30 mins by colony counting assay (reference value: 156 +/- 16 CFU); format: functional
Mus musculus [15] = assay: Antiinflammatory activity in antibiotic resistant Candida albicans clinical isolate 08030809 induced mouse vaginitis model assessed as reduction in IL-1beta secretion in vaginal tissue at 10 mg/ml administered as intravaginal instillation measured on day 10 by ELISA; format: functional, organism-based; settings: Vagina; procedure, shortened: as §3
Mus musculus [16] = assay: (§4) Antiinflammatory activity in antibiotic resistant Candida albicans clinical isolate 08030809 induced mouse vaginitis model assessed as microabscess number in vaginal tissue at 200 ug administered as intravaginal instillation measured after 16 days by hematoxylin-eosin staining based microscopic method (reference value: 61); format: functional, Vagina
Procedure, shortened: (§5)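 Mice given weekly subcutaneous estradiol valerate (0.5 mg in 0.1 mL vegetable oil) 72 h before infection. Infected intravaginally with 20 µL of 10^7 CFU/mL C. albicans 08030809. Intravaginal instillation of 20 µL daily for 16 days. Vaginal canals excised after lavage, formalin-fixed, paraffin-embedded, HE-stained. Microabscesses counted per high-power field over 6 fields per section, three independent experiments.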

Mus musculus [17] = assay: Antiinflammatory activity in antibiotic resistant Candida albicans clinical isolate 08030809 induced mouse vaginitis model assessed as reduction in IL-6 secretion in vaginal tissue at 10 mg/ml administered as intravaginal instillation measured on day 10 by ELISA; format: functional, organism-based; settings: Vagina; procedure, shortened: as §3
Mus musculus [18] = assay: as §4, with “on day 6” for “after 16 days”; format: functional, Vagina; procedure, shortened: as §5
Candida albicans [19] = assay: Antimicrobial activity against antibiotic resistant Candida albicans clinical isolate 08030809 assessed as clone count at 10 mg/ml after 24 hrs by colony counting assay (Rvb > 10^5 CFU); format: functional
Mus musculus [20] = assay: Antiinflammatory activity in antibiotic resistant Candida albicans clinical isolate 08030809 induced mouse vaginitis model assessed as reduction in TNF-alpha secretion in vaginal tissue at 10 mg/ml administered as intravaginal instillation measured on day 10 by ELISA; format: functional, organism-based; settings: Vagina; procedure, shortened: as §3

## CC1(C)S[C@@H]2[C@H](NC(=O)[C@H](N)c3ccccc3)C(=O)N2[C@H]1C(=O)O [AMPICILLIN]
Bacillus subtilis
  MIC: 0.02 µg/mL (≈ 0.0572 µM)
Escherichia coli
  MIC: 18.7 µg/mL (≈ 53.5 µM)
Staphylococcus aureus
  MIC: 0.15 µg/mL (≈ 0.429 µM)

## H-VKRWKKWWRKLKKSV-NH2
[1]
  HC10: > 320 µg/mL
  HC50 at 0.5 h: > 320 µg/mL
[2]
  hemolysis at 0.5 h, 320 ug/mL: 8.7%
Bacillus subtilis
  MIC: > 100 µg/mL
Escherichia coli
  MIC: 18.8 µg/mL
Candida albicans [3]
  MIC: 9.38 µg/mL
Staphylococcus aureus
  MIC: > 100 µg/mL

## H-VKRFKKFFRKFKKSV-NH2 [listing 1 of 2 here]
Bacillus subtilis
  MIC: > 100 µg/mL
Escherichia coli
  MIC: 37.5 µg/mL
Candida albicans [3]
  MIC: 9.38 µg/mL
Staphylococcus aureus
  MIC: > 100 µg/mL

## H-KFFRKLKKSVKKRAKEFFKKPRVIGVSIPF-OH
[1]
  HC10: > 320 µg/mL
  HC50 at 0.5 h: > 320 µg/mL
[2]
  hemolysis at 0.5 h, 320 ug/mL: 7.4%
Bacillus subtilis
  MIC: 9.38 µg/mL
Escherichia coli
  MIC: 2.34 µg/mL
Candida albicans [3]
  MIC: 4.7 µg/mL
Staphylococcus aureus
  MIC: > 100 µg/mL

## H-VKWRWKKWRWKWKWKV-NH2 [listing 1 of 2 here]
[1]
  HC10: 178.3 µg/mL
  HC50 at 0.5 h: > 320 µg/mL
[2]
  hemolysis at 0.5 h, 320 ug/mL: 17.6%

## H-VKRWKKFWRKWKKWW-NH2 [listing 1 of 2 here]
Bacillus subtilis
  MIC: 4.69 µg/mL
Escherichia coli
  MIC: 18.8 µg/mL
Candida albicans [3]
  MIC: 2.34 µg/mL
Staphylococcus aureus
  MIC: 4.69 µg/mL

## OC(Cn1cncn1)(Cn1cncn1)c1ccc(F)cc1F [FLUCONAZOLE]
Candida albicans [3]
  MIC: 18.7 µg/mL (≈ 61.1 µM)

## H-VKWRWKWKWRWKWKWKV-NH2
[1]
  HC10: 62.8 µg/mL
  HC50 at 0.5 h: > 320 µg/mL
[2]
  hemolysis at 0.5 h, 320 ug/mL: 30.8%
Bacillus subtilis
  MIC: > 100 µg/mL
Escherichia coli
  MIC: > 100 µg/mL
Candida albicans [3]
  MIC: > 100 µg/mL
Staphylococcus aureus
  MIC: > 100 µg/mL

## H-VKWRWKKWRWKWKWKV-NH2 [listing 2 of 2 here]
Bacillus subtilis
  MIC: > 100 µg/mL
Escherichia coli
  MIC: > 100 µg/mL
Candida albicans [3]
  MIC: > 100 µg/mL
Staphylococcus aureus
  MIC: > 100 µg/mL

## H-VKRFKKFFRKLKKSV-NH2
[1]
  HC10: > 320 µg/mL
  HC50 at 0.5 h: > 320 µg/mL
[2]
  hemolysis at 0.5 h, 320 ug/mL: 9.7%
Bacillus subtilis
  MIC: 75 µg/mL
Escherichia coli
  MIC: 18.8 µg/mL
Candida albicans [3]
  MIC: 18.8 µg/mL
Staphylococcus aureus
  MIC: > 100 µg/mL

## H-VKRFKKFFRKFKKSV-NH2 [listing 2 of 2 here]
[1]
  HC10: > 320 µg/mL
  HC50 at 0.5 h: > 320 µg/mL
[2]
  hemolysis at 0.5 h, 320 ug/mL: 7.5%

## Clc1ccccc1C(c1ccccc1)(c1ccccc1)n1ccnc1 [CLOTRIMAZOLE]
Candida albicans [4]
  Activity: 42 CFU
Candida albicans [5]
  Activity: 64 CFU
Candida albicans [6]
  Activity: 1.2 ×10⁴ CFU/ml
Candida albicans [7]
  Activity: 2674 CFU
Mus musculus [8]
  Activity: inactive
Candida albicans [9]
  inhibition in vivo at 10000 µg/mL: 38%
Candida albicans [10]
  Activity: 178 CFU
Candida albicans [11]
  Activity: inactive
Candida albicans [12]
  Activity: 533 CFU
Candida albicans [13]
  Activity: 15789 CFU
Candida albicans [14]
  Activity: 106 CFU
Mus musculus [15]
  Activity: inactive
Mus musculus [16]
  Activity: 10
Mus musculus [17]
  Activity: inactive
Mus musculus [18]
  Activity: 18
Candida albicans [19]
  Activity: 57425 CFU
Mus musculus [20]
  Activity: inactive

## H-VKRWKKFWRKWKKWW-NH2 [listing 2 of 2 here]
[1]
  HC10: 51.7 µg/mL
  HC50 at 0.5 h: > 320 µg/mL
[2]
  hemolysis at 0.5 h, 320 ug/mL: 27.6%
